# Data reported in publication PMC10523135 (RSC Advances, 2023).
# Legend:
# Type in all cases: cell-based
# [1] = test system: HeLa (human cervical cancer cell line); assay: CCK-8 antiproliferative assay, HeLa; conditions: 48 h, read-out: IC50 (μM) ± SD Hela
# Procedure, shortened: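 HeLa cells were grown in RPMI 1640 with 10% FBS and 1% penicillin/streptomycin at 37 °C, 5% CO2. They were seeded at 5 × 10^4 cells per well and left 24 h. Test compound was diluted from […] DMSO stock into medium, with final DMSO below 0.1%, and exposure lasted 48 h. CCK-8 was then added for 2 h at 37 °C and absorbance read at 450 nm. IC50 came from viability data; experiments were done three times.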
# [2] = test system: MCF-7 (human breast cancer cell line); assay: CCK-8 antiproliferative assay, MCF-7; conditions: MCF7, 48 h, read-out: IC50 (μM) ± SD MCF-7
# [3] = test system: A549 (human lung cancer cell line); assay: CCK-8 antiproliferative assay, A549; conditions: A549, 48 h, read-out: IC50 (μM) ± SD A549
SMILES,IC50 [1] [µM],IC50 [2] [µM],IC50 [3] [µM]
CNC(=O)c1c(C)oc2cc(Oc3ncnc4cc(OC)c(OC)cc34)ccc12 [Fruquintinib],8.35 ± 0.47,> 20,
O=C(CCCCCCC(=O)Nc1ccccc1)NO [SAHA],1.03 ± 0.33,,3.54 ± 0.25
